Test results: ChEMBL document CHEMBL3414541, “Discovery of new thienopyrimidinone derivatives displaying antimalarial properties toward both erythrocytic and hepatic stages of Plasmodium” (Eur J Med Chem, 2015)

What was measured:
[1] = Selectivity index, ratio of CC50 for human HepG2 cells to IC50 for chloroquine-sensitive Plasmodium falciparum 3D7 infected in human erythrocytes; format: functional
How it was run: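 SI = HepG2 CC50 (72 h MTT) / P. falciparum IC50. […] Cultures were exposed 72 h at 37 °C to compound (DMSO final <0.5%), in duplicate. Growth was read by SYBR Green I lysis fluorescence (ex 497, em 520 nm), from three independent experiments.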

Toxoplasma gondii = experiment: Antitoxoplasmic activity against tachyzoite stage of Toxoplasma gondii PRU transfected with beta galactosidase infected in HFF assessed as parasite growth inhibition after 96 hrs by colorimetric microtiter assay; format: functional
How it was run: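 Confluent HFF monolayers (1×10^4 seeded) were infected with 2×10^3 PRU-β-Gal tachyzoites for 3 h. Compounds from DMSO (final <0.5%) were then added in triplicate for 96 h at 37 °C. CPRG was added at 500 µM final for 24 h more, then A570 read (630 nm reference). IC50 came from non-linear regression, mean of three experiments.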

Plasmodium falciparum [2] = experiment: Antiplasmodial activity against multi-drug resistant Plasmodium falciparum K1 infected in human erythrocytes assessed as parasite growth inhibition after 72 hrs by SYBR Green I dye-based fluorescence assay in presence of ascorbic acid; format: functional, organism-based; settings: K1, 72 h
How it was run: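 Same SYBR Green I 72 h growth assay on the K1 strain (2% haematocrit, 1% parasitaemia, 37 °C, 6% CO2/14% O2/80% N2, DMSO <0.5%), with 800 µM ascorbic acid in the medium as radical trap. Duplicates; artesunate as positive control; IC50 derived.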

HepG2 = experiment: (§1) Cytotoxicity against human HepG2 cells assessed as cell viability after 72 hrs by MTT assay; format: cell-based; settings: hepg2, 72 h, 72 h, read-out: CC50
How it was run: (§2)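 Cells were kept in RPMI with 10% FBS. 5×10^3 cells/well were settled 24 h, then exposed to compound from DMSO (final <0.5%): CHO for 24 h, HepG2 for 72 h, in duplicate. Wells were checked for precipitate. MTT was added for 2 h at 37 °C, formazan dissolved in DMSO, and A570 read (630 nm reference). Viability is % of untreated cells; CC50 from non-linear regression, mean of three experiments.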

Salmonella typhimurium [3] = experiment: Mutagenicity in Salmonella typhimurium TA100 at 2.5 mM after 1 hr by Ames test in absence of S9 fraction; format: toxicity, organism-based; settings: salmonella enterica subsp. enterica serovar typhimurium, 2500 µM
How it was run: (§3)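 Tester strains were grown overnight in nutrient broth. 0.1 mL culture was incubated 1 h at 37 °C with shaking with compound (2.5–25 mM DMSO solutions), with or without 4% S9 mix. Top agar was added and the mix plated on Vogel-Bonner agar. Revertants were counted after 48 h at 37 °C in the dark. A twofold rise over spontaneous revertants counts as mutagenic.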

[4] = Inhibition of hemozoin polymerization after 24 hrs by spectroscopic analysis; format: functional
How it was run: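 Hemozoin (4 mM solution in 0.1 M NaOH) was mixed with compound at drug:heme ratios of 1:1 to 8:1, in triplicate. Acetic acid was added to pH 3, and samples were incubated 24 h at 37 °C. Soluble, DMSO-soluble and pellet fractions were separated by centrifugation. Each fraction was quantified at A405 against a hemozoin standard curve. IC50 is 50% decrease in polymerization.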

Salmonella typhimurium [5] = experiment: Mutagenicity in Salmonella typhimurium TA100 at 2.5 mM after 1 hr by Ames test in presence of S9 fraction; format: toxicity, organism-based; settings: salmonella enterica subsp. enterica serovar typhimurium, s9, 1 h, 2500 µM
How it was run: (§4)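 Tester strains were grown overnight in nutrient broth. Top agar was added and the mix plated on Vogel-Bonner agar. Revertants were counted after 48 h at 37 °C in the dark. A twofold rise over spontaneous revertants counts as mutagenic.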

[6] = Genotoxicity in DNA (unknown origin) incubated for 24 hrs in dark condition by methyl green displacement assay
How it was run: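 DNA-methyl green (4 mg in 20 mL 0.05 M Tris-HCl pH 7.5 with 7.5 mmol/L MgSO4) was shaken 24 h at 37 °C. It was then added to compound from DMSO (final <0.5%). A630 was read, and read again after 24 h at room temperature in the dark. DC50 is the concentration displacing 50% of methyl green.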

Plasmodium falciparum [7] = experiment: Antiplasmodial activity against chloroquine-sensitive Plasmodium falciparum 3D7 infected in human erythrocytes assessed as parasite growth inhibition after 72 hrs by SYBR Green I dye-based fluorescence assay; format: functional, organism-based
How it was run: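 Parasites grown in A+ human erythrocytes (2.5% haematocrit) in RPMI 1640 with 25 mM HEPES, 25 mM NaHCO3 and 10% A+ serum, at 37 °C under 6% CO2/14% O2/80% N2. Rings were sorbitol-synchronized. Compounds in DMSO (<0.5% final) were incubated 72 h at 2% haematocrit and 1% parasitaemia. SYBR Green lysis read at ex 497/em 520 nm; duplicates; IC50 from three independent experiments.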

[8] = Inhibition of Plasmodium falciparum DHFR after 48 hrs
How it was run: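 Recombinant S. cerevisiae whose own DHFR is replaced by the P. falciparum DHFR domain was used. 1×10^4 cells were grown in YEPD with compound from DMSO (final <0.5%) at 30 °C for 48 h, in duplicate. Growth was read as A660. IC50 (50% growth inhibition) came from non-linear regression.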

Leishmania donovani = experiment: Antileishmanial activity against promastigote stage of Leishmania donovani assessed as parasite growth inhibition after 72 hrs by MTT assay; format: functional, organism-based
How it was run: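 L. donovani promastigotes were grown at 27 °C in Schneider's medium with 10% FBS. 1×10^6 log-phase cells/well were exposed to compound from DMSO (final <0.5% v/v) for 72 h at 27 °C, in duplicate. MTT was then added for 6 h, formazan dissolved in DMSO, and A570 read (630 nm reference). IC50 came from non-linear regression, mean of three independent experiments.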

Salmonella typhimurium [9] = experiment: Mutagenicity in Salmonella typhimurium TA97A at 2.5 mM after 1 hr by Ames test in absence of S9 fraction; format: toxicity, organism-based; settings: salmonella enterica subsp. enterica serovar typhimurium, 2500 µM; how it was run: as §3
Plasmodium falciparum [10] = experiment: Antiplasmodial activity against multi-drug resistant Plasmodium falciparum K1 infected in human erythrocytes assessed as parasite growth inhibition after 72 hrs by SYBR Green I dye-based fluorescence assay; format: functional, organism-based; settings: read-out: IC50
[11] = Selectivity index, ratio of CC50 for human HepG2 cells to IC50 for multi-drug resistant Plasmodium falciparum K1 infected in human erythrocytes
Salmonella typhimurium [12] = experiment: Mutagenicity in Salmonella typhimurium TA97A at 2.5 mM after 1 hr by Ames test in presence of S9 fraction; format: toxicity, organism-based; settings: salmonella enterica subsp. enterica serovar typhimurium, s9, 1 h, 2500 µM; how it was run: as §4
Plasmodium yoelii = experiment: Antiplasmodial activity against liver stage of Plasmodium yoelii 17X NL sporozoites infected in human HepG2 cells expressing CD81 after 48 hrs by DAPI staining-based immunofluorescence analysis; format: functional, organism-based; settings: HepG2, 48 h
How it was run: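 HepG2/CD81 cells were grown in D-MEM with 10% FBS. 25×10^3 cells/well went on collagen-coated wells; after 24 h they received compound and 5000 P. yoelii sporozoites together, then were spun 900 × g for 10 min at 4 °C. Treatment was renewed at 3 h and 24 h. At 48 h cells were methanol-fixed, stained with anti-HSP70 immunofluorescence, and parasites counted by microscopy. IC50 is 50% fewer parasites than in 0.5% DMSO controls.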

[13] = as §1; format: cell-based; settings: HepG2 cells; how it was run: as §2
[14] = Selectivity index, ratio of CC50 for human HepG2 cells expressing CD81 to IC50 for liver stage of Plasmodium yoelii 17X NL sporozoites infected in human HepG2 cells expressing CD81; format: functional
Plasmodium berghei = experiment: Antiplasmodial activity against chloroquine-sensitive Plasmodium berghei NK65 infected in Swiss mouse assessed as reduction in parasitemia at 2.5 mg/kg, ip bid administered for 4 days measured on day 4 by Giemsa staining relative to control; format: functional; set-up: scale not given: the % may be the effect or the level left; settings: route intraperitoneal
How it was run: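 Male Swiss mice (20 ± 2 g) were infected on day 0 with 10^7 parasitized cells in 0.9% saline. Groups of 5 were dosed ip at 2.5 mg/kg twice a day from day 0 to day 3.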

[15] = Cytotoxicity against human HepG2 cells expressing CD81 assessed as cell viability after 72 hrs by MTT assay; format: cell-based
Plasmodium falciparum [16] = experiment: Antiplasmodial activity against multi-drug resistant erythrocytic stage of Plasmodium falciparum K1 isolated from synchronized culture assessed as reduction in parasitemia at 5 X IC50 measured for 32 hrs by spectrophotometric analysis relative to control; format: functional; set-up: scale not given: the % may be the effect or the level left
How it was run: (§5)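 K1 cultures were synchronized to an 8-h window with 5% D-sorbitol and held in 24-well plates at 0.8% parasitemia and 4% hematocrit. They received 8-h compound pulses (DMSO <0.5%) at successive points of the cycle, then three washes and culture to the ring stage of the next cycle. Fluorescence read at 497/520 nm; % growth inhibition versus DMSO control; chloroquine as positive control.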

Plasmodium falciparum [17] = experiment: Antiplasmodial activity against multi-drug resistant erythrocytic stage of Plasmodium falciparum K1 isolated from synchronized culture assessed as reduction in parasitemia at 5 X IC50 measured for 8 hrs by spectrophotometric analysis relative to control; format: functional; set-up: scale not given: the % may be the effect or the level left; how it was run: as §5
[18] = Cytotoxicity against CHO cells assessed as cell viability after 24 hrs by MTT assay; format: cell-based, Cricetulus griseus; settings: chinese hamster; how it was run: as §2
Plasmodium falciparum [19] = experiment: Antiplasmodial activity against multi-drug resistant Plasmodium falciparum K1 after 72 hrs by SYBR Green I dye-based fluorescence assay; settings: K1, 72 h
[20] = Cytotoxicity against human HepG2 cells expressing CD81 assessed as cell viability after 72 hrs by CellTiter-glo assay; format: cell-based

Row | SMILES | Ratio CC50/IC50 [1] | IC50 (Toxoplasma gondii) [µM] | IC50 (Plasmodium falciparum [2]) [µM] | CC50 (HepG2) [µM] | Activity (Salmonella typhimurium [3]) | IC50 [4] [µM] | Activity (Salmonella typhimurium [5]) | DC50 [6] [µM] | IC50 (Plasmodium falciparum [7]) [µM] | IC50 [8] [µM] | IC50 (Leishmania donovani) [µM] | Activity (Salmonella typhimurium [9]) | IC50 (Plasmodium falciparum [10]) [µM] | Ratio CC50/IC50 [11] | Activity (Salmonella typhimurium [12]) | IC50 (Plasmodium yoelii) [µM] | CC50 at 72 h [13] [µM] | Ratio CC50/IC50 [14] | CC50 at 72 h [15] [µM] | further results
1 | Cc1ccc(-c2cc3nc(NC(C)C)[nH]c(=O)c3s2)cc1 | 202 | > 10 | 0.9 | 49.4 | Non-toxic | > 25000 | Non-toxic | > 25000 | 0.247 | > 250 | > 10 | Non-toxic | 0.8 | 62 | Non-toxic | – | – | – | – | –
2 | Cc1ccc(-c2cc3nc(NC(C)(C)C)[nH]c(=O)c3s2)cc1.Cl | 686 | – | – | – | – | – | – | – | 0.035 | – | – | – | 0.045 | 533 | – | 0.035 | 24 | >4086 | > 143 | Activity (Plasmodium berghei): 45%; Activity (Plasmodium falciparum [16]): 30%; Activity (Plasmodium falciparum [17]): 41%
3 | Cc1ccc(-c2cc3nc(NC(C)(C)C)[nH]c(=O)c3s2)cc1 | 183 | > 10 | 0.2 | 25.6 | Non-toxic | 21600 | Non-toxic | > 25000 | 0.14 | > 500 | > 10 | Non-toxic | 0.2 | 128 | Non-toxic | – | – | – | – | CC50 at 24 h [18]: 27.5 µM
4 | CC(C)(C)Nc1nc2cc(-c3ccc(Cl)cc3)sc2c(=O)[nH]1 | 44 | > 10 | 0.8 | 15 | Non-toxic | > 25000 | Non-toxic | > 25000 | 0.344 | > 250 | > 10 | Non-toxic | 0.8 | 19 | Non-toxic | – | – | – | – | –
5 | CC(C)(C)Nc1nc2cc(-c3ccc(Cl)cc3)sc2c(=O)[nH]1.O=C(O)/C=C/C(=O)O | 93 | – | – | – | – | – | – | – | 0.168 | – | – | – | 0.8 | 78 | – | 0.06 | 15.6 | >2000 | > 120 | –
6 | Cc1ccc(-c2cc3nc(NC(C)C)[nH]c(=O)c3s2)cc1.O=C(O)/C=C/C(=O)O | 148 | – | – | – | – | – | – | – | – | – | – | – | 0.8 | 135 | – | 0.12 | 26.9 | >925 | > 111 | IC50 (Plasmodium falciparum [7]; Plasmodium falciparum, 3D7, 72 h): 0.182 µM
7 | CN(C)c1nc2cc(-n3cnc4cc(-c5ccc(Cl)cc5)sc4c3=O)ccc2n1CCCN1CCCC1 | – | – | – | – | – | – | – | – | – | – | – | – | – | – | – | – | – | – | – | IC50 (Plasmodium falciparum [19]): < 10 µM
8 | CCN(CC)CCCC(C)Nc1ccnc2cc(Cl)ccc12 (centres undefined) [CHLOROQUINE] | – | – | – | – | – | 1460 | – | – | – | – | – | – | – | – | – | 1.65 | – | – | – | Activity (Plasmodium berghei): 85%; CC50 at 24 h [18]: 155 µM; CC50 at 72 h [20]: 1.6 µM
